According to ChEMBL document CHEMBL3351861, “New synthetic sulfone derivatives inhibit growth, adhesion and the leucine arylamidase APE2 gene expression of Candida albicans in vitro” (2015):
In brackets after ≈: the same amount, converted by molar mass.

Key:
Candida albicans [1] = assay: Antifungal activity against Candida albicans CAI4 expressing delta-cph1 gene assessed as growth inhibition at 0.5 ug/ml by CLSI M27-A3 method; assay type: functional; settings: read-out: GI
How it was run: (§1)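 CLSI M27-A3 broth microdilution in RPMI, read after 48 h. Strains pre-grown 18 h in YEPD at 30°C. Final inoculum 0.5×10^2–2.5×10^3 cells/ml. Two-fold dilutions in RPMI came from a 1600 µg/ml stock in water with 9% DMSO; final DMSO was 0.09%. OD405 read, % inhibition = 100 − (CTW−SCW)/(GCW−SCW). Triplicate on three occasions, mean±SD.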

Candida albicans [2] = assay: Antifungal activity against Candida albicans CAI4 expressing delta-efg1 (EFG1) gene assessed as growth inhibition at 0.25 ug/ml by CLSI M27-A3 method; assay type: functional; settings: read-out: GI; how it was run: as §1
Candida albicans [3] = assay: Antifungal activity against Candida albicans CAI4 expressing delta-cph1/delta-efg1 gene assessed as growth inhibition at by CLSI M27-A3 method; assay type: functional
Candida albicans [4] = assay: Antifungal activity against Candida albicans CAI4 expressing delta-cph1 (CPH1) gene assessed as growth inhibition at 2 ug/ml by CLSI M27-A3 method; assay type: functional; settings: read-out: GI; how it was run: as §1
Candida albicans [5] = assay: Inhibition of cell adhesion of compound pre-treated Candida albicans CAI4 expressing delta-cph1 gene to human Caco2 cells assessed as cell adhesion level at 4 ug/ml pre-incubated for 18 hrs by colony counting method (reference value: 1.6 +/- 0.65%); assay type: functional, Caco-2; set-up: scale not given: the % may be the effect or the level left
Candida albicans [6] = assay: Antifungal activity against Candida albicans CAI4 expressing delta-cph1/delta-efg1 gene assessed as growth inhibition at 8 ug/ml by CLSI M27-A3 method; assay type: functional; settings: read-out: GI; how it was run: as §1
Candida albicans [7] = assay: Antifungal activity against Candida albicans CAI4 expressing delta-cph1/delta-efg1 gene assessed as growth inhibition at 0.25 ug/ml by CLSI M27-A3 method; assay type: functional; settings: read-out: GI; how it was run: as §1
Candida albicans [8] = assay: Antifungal activity against Candida albicans CAI4 expressing delta-cph1/delta-efg1 (EFG1) gene assessed as growth inhibition at 2 ug/ml by CLSI M27-A3 method; assay type: functional; settings: read-out: GI; how it was run: as §1
Candida albicans [9] = assay: Antifungal activity against Candida albicans 90028 assessed as growth inhibition at 0.25 ug/ml by CLSI M27-A3 method; assay type: functional; settings: read-out: GI; how it was run: as §1
Candida albicans [10] = assay: Inhibition of cell adhesion of compound pre-treated Candida albicans CAI4 expressing delta-cph1 (CPH1) gene to human Caco2 cells assessed as cell adhesion level at 16 ug/ml pre-incubated for 18 hrs by colony counting method (reference value: 5.37 +/- 12.4%); assay type: functional, Caco-2; set-up: scale not given: the % may be the effect or the level left
Candida albicans [11] = assay: Antifungal activity against Candida albicans CAI4 expressing delta-efg1 gene assessed as growth inhibition at 8 ug/ml by CLSI M27-A3 method; assay type: functional; settings: read-out: GI
How it was run: (§2)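 CLSI M27-A3 broth microdilution in RPMI. Final inoculum 0.5×10^2 to 2.5×10^3 cells/ml. Seven two-fold concentrations from 0.25 to 16 µg/ml, with DMSO held at 0.09% (v/v) in all wells. Compound-free growth controls and sterility controls are run for each strain. […] Triplicate on three occasions.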

Candida albicans [12] = assay: Antifungal activity against Candida albicans CAI4 expressing delta-efg1 gene assessed as growth inhibition at by CLSI M27-A3 method; assay type: functional; how it was run: as §2
Candida albicans [13] = assay: Antifungal activity against Candida albicans CAI4 expressing delta-cph1/delta-efg1 (EFG1) gene assessed as growth inhibition at 8 ug/ml by CLSI M27-A3 method; assay type: functional; settings: read-out: GI; how it was run: as §1
Candida albicans [14] = assay: Antifungal activity against Candida albicans CAI4 expressing delta-cph1 (CPH1) gene assessed as growth inhibition at 16 ug/ml by CLSI M27-A3 method; assay type: functional; settings: read-out: GI; how it was run: as §1
Candida albicans [15] = assay: Inhibition of cell adhesion of compound pre-treated Candida albicans SC5314 to human Caco2 cells assessed as cell adhesion level at 16 ug/ml pre-incubated for 18 hrs by colony counting method (reference value: 1.1 +/- 1.1%); assay type: functional, Caco-2; set-up: scale not given: the % may be the effect or the level left
Candida albicans [16] = assay: Antifungal activity against Candida albicans CAI4 expressing delta-cph1 gene assessed as growth inhibition at 2 ug/ml by CLSI M27-A3 method; assay type: functional; settings: read-out: GI; how it was run: as §1
Candida albicans [17] = assay: Antifungal activity against Candida albicans CAI4 expressing delta-cph1/delta-efg1 gene assessed as growth inhibition at 1 ug/ml by CLSI M27-A3 method; assay type: functional; settings: read-out: GI; how it was run: as §1
Candida albicans [18] = assay: Antifungal activity against Candida albicans CAI4 expressing delta-efg1 (EFG1) gene assessed as growth inhibition at 1 ug/ml by CLSI M27-A3 method; assay type: functional; settings: read-out: GI; how it was run: as §1
Candida albicans [19] = assay: Antifungal activity against Candida albicans CAI4 expressing delta-cph1 (CPH1) gene assessed as growth inhibition at 1 ug/ml by CLSI M27-A3 method; assay type: functional; settings: read-out: GI; how it was run: as §1
Candida albicans [20] = assay: Antifungal activity against Candida albicans CAI4 expressing delta-efg1 (EFG1) gene assessed as growth inhibition at 8 ug/ml by CLSI M27-A3 method; assay type: functional; settings: read-out: GI; how it was run: as §1
Candida albicans [21] = assay: Inhibition of cell adhesion of compound pre-treated Candida albicans CAI4 expressing delta-efg1 gene to human Caco2 cells assessed as cell adhesion level at 4 ug/ml pre-incubated for 18 hrs by colony counting method (reference value: 2.1 +/- 3.52%); assay type: functional, Caco-2; set-up: scale not given: the % may be the effect or the level left
Candida albicans [22] = assay: Antifungal activity against Candida albicans CAI4 expressing delta-efg1 (EFG1) gene assessed as growth inhibition at 16 ug/ml by CLSI M27-A3 method; assay type: functional; settings: read-out: GI; how it was run: as §1
Candida albicans [23] = assay: Antifungal activity against Candida albicans CAI4 expressing delta-cph1 (CPH1) gene assessed as growth inhibition at 0.25 ug/ml by CLSI M27-A3 method; assay type: functional; settings: read-out: GI; how it was run: as §1
Candida albicans [24] = assay: Antifungal activity against Candida albicans CAI4 expressing delta-efg1 gene assessed as growth inhibition at 0.25 ug/ml by CLSI M27-A3 method; assay type: functional; settings: read-out: GI; how it was run: as §1
Candida albicans [25] = assay: Inhibition of cell adhesion of compound pre-treated Candida albicans CAI4 expressing delta-efg1/delta-cph1 gene to human Caco2 cells assessed as cell adhesion level at 2 ug/ml pre-incubated for 18 hrs by colony counting method (reference value: 1.22 +/- 0.78%); assay type: functional, Caco-2; set-up: scale not given: the % may be the effect or the level left
Candida albicans [26] = assay: Antifungal activity against Candida albicans CAI4 expressing delta-cph1 (CPH1) gene assessed as growth inhibition at 8 ug/ml by CLSI M27-A3 method; assay type: functional; settings: read-out: GI; how it was run: as §1
Candida albicans [27] = assay: Inhibition of cell adhesion of compound pre-treated Candida albicans CAI4 expressing delta-efg1 gene to human Caco2 cells assessed as cell adhesion level at 8 ug/ml pre-incubated for 18 hrs by colony counting method (reference value: 2.1 +/- 3.52%); assay type: functional, Caco-2; set-up: scale not given: the % may be the effect or the level left
Candida albicans [28] = assay: Antifungal activity against Candida albicans CAI4 expressing delta-cph1 gene assessed as growth inhibition at 4 ug/ml by CLSI M27-A3 method; assay type: functional; settings: read-out: GI; how it was run: as §1
Candida albicans [29] = assay: Antifungal activity against Candida albicans CAI4 expressing delta-cph1 gene assessed as growth inhibition at 1 ug/ml by CLSI M27-A3 method; assay type: functional; settings: read-out: GI; how it was run: as §1
Candida albicans [30] = assay: Antifungal activity against Candida albicans CAI4 expressing delta-efg1 gene assessed as growth inhibition at 1 ug/ml by CLSI M27-A3 method; assay type: functional; settings: read-out: GI; how it was run: as §2
Candida albicans [31] = assay: Antifungal activity against Candida albicans 90028 assessed as growth inhibition at 2 ug/ml by CLSI M27-A3 method; assay type: functional; settings: read-out: GI; how it was run: as §1
Candida albicans [32] = assay: Antifungal activity against Candida albicans CAI4 expressing delta-cph1 gene assessed as growth inhibition at 16 ug/ml by CLSI M27-A3 method; assay type: functional; settings: read-out: GI; how it was run: as §1

Row | SMILES | inhibition of growth at 0.5 µg/mL (Candida albicans [1]) [%] | inhibition of growth at 0.25 µg/mL (Candida albicans [2]) [%] | MIC90 (Candida albicans [3]) [µg/mL] | inhibition of growth at 2 µg/mL (Candida albicans [4]) [%] | Activity (Candida albicans [5]) [%] | inhibition of growth at 8 µg/mL (Candida albicans [6]) [%] | inhibition of growth at 0.25 µg/mL (Candida albicans [7]) [%] | inhibition of growth at 2 µg/mL (Candida albicans [8]) [%] | inhibition of growth at 0.25 µg/mL (Candida albicans [9]) [%] | Activity (Candida albicans [10]) [%] | inhibition of growth at 8 µg/mL (Candida albicans [11]) [%] | MIC90 (Candida albicans [12]) [µg/mL] | inhibition of growth at 8 µg/mL (Candida albicans [13]) [%] | inhibition of growth at 16 µg/mL (Candida albicans [14]) [%] | Activity (Candida albicans [15]) [%] | inhibition of growth at 2 µg/mL (Candida albicans [16]) [%] | inhibition of growth at 1 µg/mL (Candida albicans [17]) [%] | inhibition of growth at 1 µg/mL (Candida albicans [18]) [%] | inhibition of growth at 1 µg/mL (Candida albicans [19]) [%] | inhibition of growth at 8 µg/mL (Candida albicans [20]) [%] | other results
1 | NNc1ccc(S(=O)(=O)C(Cl)(Br)Br)cc1[N+](=O)[O-] | 96.6 | 98.6 | 4 (≈ 9.45 µM) | 99.3 | 0.22 | 100 | 70 | 99.3 | 17 | 0.78 | 100 | 4 (≈ 9.45 µM) | 99.4 | 99.8 | 0.8 | 100 | 100 | 98.8 | 98.8 | 99.8 | Activity (Candida albicans [21]): 0.69%; inhibition of growth at 16 µg/mL (Candida albicans [22]): 99.8%; inhibition of growth at 0.25 µg/mL (Candida albicans [23]): 98.6%; inhibition of growth at 0.25 µg/mL (Candida albicans [24]): 70.8%; Activity (Candida albicans [25]): 2.94%; inhibition of growth at 8 µg/mL (Candida albicans [26]): 99.7%; Activity (Candida albicans [27]): 0.63%; inhibition of growth at 4 µg/mL (Candida albicans [28]): 100%; inhibition of growth at 1 µg/mL (Candida albicans [29]): 99.8%; inhibition of growth at 1 µg/mL (Candida albicans [30]): 99.5%; inhibition of growth at 2 µg/mL (Candida albicans [31]): 99.6%; inhibition of growth at 16 µg/mL (Candida albicans [32]): 100%
2 | O=[N+]([O-])c1cc(S(=O)(=O)C(Cl)(Cl)Br)ccc1Cl | 97.4 | 99 | 16 (≈ 41.7 µM) | 99.2 | 0.55 | 99.4 | 98.3 | 99.3 | 98.6 | 0.48 | 99.5 | 16 (≈ 41.7 µM) | 99.8 | 99.8 | 0.71 | 98.9 | 98.8 | 99.2 | 98.7 | 99.4 | Activity (Candida albicans [21]): 1.14%; inhibition of growth at 16 µg/mL (Candida albicans [22]): 99.5%; inhibition of growth at 0.25 µg/mL (Candida albicans [23]): 96.7%; inhibition of growth at 0.25 µg/mL (Candida albicans [24]): 98.4%; Activity (Candida albicans [25]): 0.78%; inhibition of growth at 8 µg/mL (Candida albicans [26]): 99.8%; Activity (Candida albicans [27]): 0.49%; inhibition of growth at 4 µg/mL (Candida albicans [28]): 98.7%; inhibition of growth at 1 µg/mL (Candida albicans [29]): 97.8%; inhibition of growth at 1 µg/mL (Candida albicans [30]): 98.5%; inhibition of growth at 2 µg/mL (Candida albicans [31]): 98.9%; inhibition of growth at 16 µg/mL (Candida albicans [32]): 99.6%
3 | O=[N+]([O-])c1cc(S(=O)(=O)C(Cl)Cl)ccc1Cl | 99.1 | 95.2 | 16 (≈ 52.5 µM) | 98.6 | 0.99 | 99.4 | 99 | 99.2 | 99.1 | 2.28 | 99.4 | 16 (≈ 52.5 µM) | 99.3 | 99.4 | 0.68 | 99 | 99.1 | 96 | 98.8 | 98.9 | Activity (Candida albicans [21]): 0.97%; inhibition of growth at 16 µg/mL (Candida albicans [22]): 99.2%; inhibition of growth at 0.25 µg/mL (Candida albicans [23]): 91.8%; inhibition of growth at 0.25 µg/mL (Candida albicans [24]): 99.1%; Activity (Candida albicans [25]): 0.47%; inhibition of growth at 8 µg/mL (Candida albicans [26]): 99.4%; Activity (Candida albicans [27]): 0.69%; inhibition of growth at 4 µg/mL (Candida albicans [28]): 99.1%; inhibition of growth at 1 µg/mL (Candida albicans [29]): 99.3%; inhibition of growth at 1 µg/mL (Candida albicans [30]): 99.4%; inhibition of growth at 2 µg/mL (Candida albicans [31]): 99.5%; inhibition of growth at 16 µg/mL (Candida albicans [32]): 99.6%
